Compound activity deposited in PubChem BioAssay by several laboratories.
CHOP UPR activ – activators of apoptotic arm of unfolded protein response (CHOP) | AID 449763 | CHO-CHOP luciferase reporter, UPR activation, luminescence; percent of tunicamycin response over DMSO baseline | activation, % at 10 µM | hit rate 0.34% among 330,000;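 active = at 10 µM dose, activation of 40% or more, normalized to positive control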
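Evaluation: % reporter activation, DMSO baseline versus tunicamycin full activation; System: CHO-CHOP luciferase reporter cell line; Input: 500 cells/well; Incubation: 6 h compound treatment, 37 °C; Measured by: Steady-Glo luciferase luminescence; Dosing: one dose, 10 µM in 0.5% DMSO; Buffer or medium: F12 medium, 10% FBS; Benchmarks: positive tunicamycin 10 µg/mL, negative DMSO alone.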
A1 inh – inhibitors of the anti-apoptotic protein A1, read as caspase activation. MEF A1-2A-BIM cells, Caspase-Glo 3/7 luminescence, 3 h; percent of clofoctol response, vehicle zero. caspase activation, % (test concentration not listed). AID 2462. hit rate 0.066% among 330,000;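 active = over half of replicate activation scores above 10%, or exactly half above 10 with the replicate mean above 10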
XBP1 UPR activ – adaptive UPR (XBP1) activation; CHO-XBP1 luciferase reporter, IRE1-XBP1 UPR activation, luminescence; percent of tunicamycin response, DMSO as zero; activation, % at 20 µM; hit rate 0.33% among 330,000; AID 463104;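 active = versus positive control, 20 µM dose yields 30% or more activation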
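Signal: luciferase luminescence; Assay system: CHO-XBP1 luciferase reporter cells; Amount: one thousand reporter cells per well; Dosing: 20 µM single concentration, DMSO 1%; Benchmarks: high control tunicamycin 10 µg/mL final, low control DMSO vehicle only; Schedule: 6 h compound exposure at 37 °C, 5% CO2; Evaluation: percent activation relative to tunicamycin reference.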
CHOP inh – CHOP inhibition in unfolded protein response; inhibition, % at 10 µM; hit rate 3.8% among 220,000; CHO-K1 CHOP-promoter luciferase, tunicamycin-induced, 15-18 h;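 active = compounds that reduced the stress-induced luciferase reporter signal by more than about 70% of percent inhibition, limit read from the data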
UPR CHOP confirm – apoptotic UPR (CHOP) activation, confirmed; CHO-CHOP cells, CHOP-luciferase reporter luminescence; percent of tunicamycin response, DMSO as zero; hit rate 64% among 1,000; shares compounds with CHOP UPR activ; AID 463112; activation, % at 10 µM; in the data active = activation above about 33%
XBP1 UPR conf – confirmation of adaptive unfolded protein response (XBP1) activators; shares compounds with XBP1 UPR activ; CHO-XBP1 IRE1-XBP1 luciferase reporter, luminescence; activation, % at 20 µM; hit rate 63% among 1,000;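 active = reporter signal at least 30% of the positive control's activation in two or more of four replicate wells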
A number is an active result. Many of the other results were omitted from the sample, so hits are more common in it than they were.

`COc1ccc2cc1Oc1ccc(cc1)CC1c3c(cc(OC)c4c3Oc3cc5c(cc3O4)CCNC5C2)CCN1C` (stereo not given) gave CHOP UPR activ 41, A1 inh inactive, XBP1 UPR activ 52, CHOP inh inactive, UPR CHOP confirm 39 and XBP1 UPR conf 30.
CC1(C)CC(=O)C(C(c2ccc(Br)cc2)C2C(=O)CC(C)(C)CC2=O)C(=O)C1 was read as CHOP UPR activ inactive, A1 inh inactive and XBP1 UPR activ inactive.
C/C(CCC12CC3CC(CC(C3)C1)C2)=N\NC(N)=S was read as CHOP UPR activ 220, A1 inh inactive, XBP1 UPR activ 83, CHOP inh inactive, UPR CHOP confirm 96 and XBP1 UPR conf 63.
Cc1ccc(S(=O)(=O)N(C(=N)N)c2nc(N(C)C)nc(N(C)C)n2)cc1 was read as CHOP UPR activ inactive, A1 inh inactive and XBP1 UPR activ inactive.
For O=C(Nc1ccc(NC(=O)c2sc3ccccc3c2Cl)cc1Cl)c1ccco1 the results were CHOP UPR activ 63, A1 inh inactive, XBP1 UPR activ 342, CHOP inh inactive, UPR CHOP confirm 34 and XBP1 UPR conf 142.
For COc1ccc(-c2[nH]n(-c3ccc([N+](=O)[O-])cc3)c(=O)c2C=NCc2ccc(F)cc2)cc1 the results were CHOP UPR activ 42, A1 inh inactive, XBP1 UPR activ 53, CHOP inh inactive, UPR CHOP confirm inactive and XBP1 UPR conf inactive.
c1ccc2sc(N3CCOCC3)nc2c1 was read as CHOP UPR activ inactive, A1 inh inactive, XBP1 UPR activ inactive and CHOP inh inactive.
For Oc1cc(-c2ccncc2)cc2cccnc12 the results were CHOP UPR activ 70, A1 inh inactive, XBP1 UPR activ 34, UPR CHOP confirm 66 and XBP1 UPR conf inactive.
Screening O=C(Nc1nc(-c2ccccn2)cs1)c1cc(Cl)ccc1[N+](=O)[O-] returned CHOP UPR activ 65.7, A1 inh inactive, XBP1 UPR activ inactive, CHOP inh inactive and UPR CHOP confirm 166.7.
Cc1cc(C(=O)NNC(=O)c2ccc(C)c([N+](=O)[O-])c2)c(C)o1 was read as CHOP UPR activ inactive and XBP1 UPR activ inactive.
CN(C)S(=O)(=O)c1ccc(N2CCCC2)c(C(=O)Nc2nc3ccc(F)cc3s2)c1 was read as CHOP UPR activ inactive, A1 inh inactive, XBP1 UPR activ inactive and CHOP inh inactive.
CCc1cccc(CC)c1NC(=O)/C(C#N)=C/c1ccccc1C(F)(F)F was read as CHOP UPR activ 71, A1 inh inactive, XBP1 UPR activ 70, CHOP inh 84, UPR CHOP confirm 72 and XBP1 UPR conf 34.
Screening C/C(CC(C)(C)C1CCCCC1)=N\NC(N)=S returned CHOP UPR activ 72, A1 inh inactive, XBP1 UPR activ 69, CHOP inh inactive, UPR CHOP confirm 43 and XBP1 UPR conf 31.
Screening O=C(/C(=C\c1ccccc1)c1nc2ccccc2[nH]1)c1ccc(Cl)cc1 returned CHOP UPR activ 104, A1 inh inactive, XBP1 UPR activ 53, CHOP inh 87, UPR CHOP confirm 267 and XBP1 UPR conf inactive.
`O=C(O)CCS(=O)(=O)c1nc(-c2cccs2)cc(C(F)(F)F)n1` gave CHOP UPR activ inactive, A1 inh inactive, XBP1 UPR activ inactive and CHOP inh inactive.
For COC(=O)c1ccc(Oc2cc(C)nc(NCc3ccccc3)n2)cc1 the results were CHOP UPR activ inactive, A1 inh inactive, XBP1 UPR activ inactive and CHOP inh inactive.
Screening Oc1ccc(CNc2ccccc2)c2cccnc12 returned CHOP UPR activ inactive, A1 inh inactive, XBP1 UPR activ inactive and CHOP inh inactive.
Screening CCCCNC(=O)CSc1nnc(-c2cccc(S(=O)(=O)N3CCOCC3)c2)o1 returned CHOP UPR activ inactive and XBP1 UPR activ inactive.
O=[N+]([O-])c1ccc(NC(=S)NCCc2ccccc2)cc1 was read as CHOP UPR activ inactive, A1 inh inactive, XBP1 UPR activ inactive and CHOP inh inactive.
For CC1CCN(C(=O)COc2cccc3c2CCN(C)C3=O)CC1 the results were CHOP UPR activ inactive, A1 inh inactive, XBP1 UPR activ inactive and CHOP inh inactive.
For CCN(C(=O)COC(=O)c1ccc(=O)n(Cc2ccccc2)n1)C1CCS(=O)(=O)C1 (stereo not given) the results were CHOP UPR activ inactive and XBP1 UPR activ inactive.
`CN(C)S(=O)(=O)c1ccc(N2CCCC2)c(C(=O)Nc2nc3ccccc3s2)c1` gave CHOP UPR activ 125, A1 inh inactive, XBP1 UPR activ 76, CHOP inh inactive, UPR CHOP confirm inactive and XBP1 UPR conf 91.
`Cc1nc2ccccc2n1-c1nc(-c2ccco2)cc(C(F)(F)F)n1` gave CHOP UPR activ 174, A1 inh inactive, XBP1 UPR activ 57, UPR CHOP confirm 133 and XBP1 UPR conf 43.
For COc1cccc2sc(N3CCN(c4nc5ccccc5s4)CC3)nc12 the results were CHOP UPR activ 88, A1 inh inactive, XBP1 UPR activ 94, CHOP inh 80, UPR CHOP confirm 42 and XBP1 UPR conf 86.
`CC1CCCN(c2nc3nonc3nc2Nc2ccccc2F)C1` (stereo not given) gave CHOP UPR activ inactive, A1 inh inactive, XBP1 UPR activ inactive and CHOP inh inactive.
CC(=O)Nc1cc(C)nn1-c1nc(C)cc(C)n1 was read as CHOP UPR activ inactive, A1 inh inactive, XBP1 UPR activ inactive and CHOP inh inactive.
Cc1ccc2c(c1)S/C(=C/c1ccc[n+](C)c1)N2CCO was read as CHOP UPR activ inactive, A1 inh inactive, XBP1 UPR activ inactive and CHOP inh inactive.
`COc1ccc(NS(=O)(=O)c2cc(C(=O)N3CCCCCC3)ccc2C)cc1` gave CHOP UPR activ inactive, A1 inh inactive and XBP1 UPR activ inactive.
CCCN1C(=O)/C(=C/c2ccc(N3CCOCC3)cc2)NC1=S was read as CHOP UPR activ inactive, A1 inh inactive, XBP1 UPR activ inactive and CHOP inh inactive.
For O=c1oc(CCCO)cc2ccc(/C=C/c3cccc([N+](=O)[O-])c3)cc12 the results were CHOP UPR activ 76, A1 inh inactive, XBP1 UPR activ 78, UPR CHOP confirm inactive and XBP1 UPR conf 33.
Screening COc1ccc(C2c3ccc4ccccc4c3Oc3ncn(CCCN(C)C)c(=N)c32)cc1 (stereo not given) returned CHOP UPR activ 76, A1 inh inactive, XBP1 UPR activ 55, UPR CHOP confirm 37 and XBP1 UPR conf 60.
